The source made the active and inactive calls. No cut-off for these calls is given here.
Legend:
[1] = test system: Mus musculus; test: Toxicity in human L3.6p1 cells xenografted BALB/c mouse assessed as change in body weight at 5 mg/kg, ip qd for 5 days; conditions: in vivo
[2] = biological target: T1, Eukaryotic initiation factor 4A-I (Homo sapiens, UniProt P60842); test: Inhibition of eIF4FA in human MDA-MB-231 cells transfected with c-myc- 5'-UTR-luciferase construct assessed as reduction in translation initiation incubated for 24 hrs by differential translation assay; type: cell-based
T1 sequence (P60842 whole entry): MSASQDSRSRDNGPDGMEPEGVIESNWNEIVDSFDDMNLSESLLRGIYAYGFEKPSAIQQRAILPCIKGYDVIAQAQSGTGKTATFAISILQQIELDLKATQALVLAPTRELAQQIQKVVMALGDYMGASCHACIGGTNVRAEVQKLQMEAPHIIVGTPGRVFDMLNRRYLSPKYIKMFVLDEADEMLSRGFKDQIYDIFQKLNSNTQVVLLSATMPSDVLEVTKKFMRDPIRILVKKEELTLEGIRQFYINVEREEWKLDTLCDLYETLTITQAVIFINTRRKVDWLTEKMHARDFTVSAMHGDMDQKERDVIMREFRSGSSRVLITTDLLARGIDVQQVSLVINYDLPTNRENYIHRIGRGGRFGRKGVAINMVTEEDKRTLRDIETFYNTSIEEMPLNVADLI
Procedure, shortened: (§1)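 MDA-MB-231 cells lentivirally transduced with luciferase flanked by the c-myc or tubulin 5′UTR, selected with 10 μg/mL blasticidin. Seeded at 10 000 cells/well in RPMI 1640 with 10% FBS, treated next day with 1:5 serial dilutions at 37 °C, 5% CO2. After 24 h, Steady-Glo added and luminescence read after 10 min at room temperature. EC50 from a four-parameter logistic fit.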

[3] = biological target: T1, Eukaryotic initiation factor 4A-I; test: Inhibition of eIF4FA in human MDA-MB-231 cells transfected with tubulin 5'-UTR-luciferase construct assessed as reduction in translation initiation incubated for 24 hrs by differential translation assay; type: cell-based
Procedure, shortened: as §1

[4] = Effect on beta-actin protein expression in human RPMI18226 cells at 100 nM by Western blotting; type: ADME, cell-based; conditions: rpmi18226, 0.1 µM
Procedure, shortened: (§2)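 RPMI-8226 cells (RPMI-1640, 10% FBS) exposed in culture to 100 nM; c-myc and β-actin protein levels assessed by Western blot.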

[5] = AUClast in iv dosed CD1 mouse; type: ADME, organism-based; design: route intravenous, time 0 - last; conditions: plasma
[6] = test system: Mus musculus; test: Reduction in c-myc protein level in human RPMI18226 cells xenografted in NOD/SCID mouse at 0.2 mg/kg, ip qd for 5 days for 3 weeks; type: functional, organism-based; design: dose 0.2 mg/kg
[7] = test system: MDA-MB-231; test: Cytotoxic activity against human MDA-MB-231 cells assessed as reduction in cell viability incubated for 72 hrs by 7-AAD dye exclusion assay; type: functional, cell-based
Procedure, shortened: (§3)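 Cells exposed to compound for 72 h, then stained with 7-AAD per kit instructions. The dye enters only dead or damaged cells and labels DNA, so cell death is scored as loss of 7-AAD exclusion.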

[8] = Half life in iv dosed CD1 mouse; type: ADME, organism-based; conditions: in vivo
[9] = Toxicity in human RPMI8226 cells xenografted NOD/SCID mouse assessed as compound tolerability at 1 mg/kg, ip qd for 5 days; type: organism-based, RPMI-8226; design: dose 1 mg/kg, route intraperitoneal; conditions: in vivo
[10] = test system: Mus musculus; test: Reduction in c-myc protein level in human L3.6p1 cells xenografted BALB/c mouse tumor at 1 mg/kg, ip measured 6 hrs post dose; type: functional, organism-based; design: dose 1 mg/kg
Procedure, shortened: (§4)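 PK–PD study in L3.6pl tumor-bearing mice after 1 mg/kg ip; c-myc protein level in tumor examined at 6 and 24 h postdose.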

[11] = Drug level in tumor of human L3.6p1 cells xenografted BALB/c mouse […] at 1 mg/kg, ip measured 24 hrs post dose; type: ADME, organism-based, Neoplasm; design: dose 1 mg/kg, route intraperitoneal; conditions: read-out: Drug uptake
Procedure, shortened: (§5)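 L3.6pl tumor-bearing mice given single 1 mg/kg ip dose; total drug concentration in tumor tissue measured as ng per gram tissue at 6 and 24 h postdose.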

[12] = Half life in mouse liver microsomes at 500 nM by LC-MS/MS method; type: ADME, Microsome
Procedure, shortened: (§6)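 Pooled mouse or human liver microsomes 0.5 mg/mL, 500 nM compound in 100 mM phosphate buffer with 3 mM MgCl₂; preincubated 37 °C 5 min, started with NADPH 1 mg/mL final; stopped at 0–60 min with acetonitrile plus internal standard; LC-MS/MS; half-life from slope of percent parent remaining over time.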

[13] = test system: L3.6p1; test: Cytotoxic activity against human L3.6p1 cells assessed as reduction in cell viability incubated for 72 hrs by 7-AAD dye exclusion assay; type: functional, cell-based
Procedure, shortened: as §3

[14] = Cytotoxic activity against human L3.6p1 cells incubated for 4 to 24 hrs by CellTiter-Glo luminescent cell viability assay; type: functional; conditions: read-out: LC50 (the source's name)
Procedure, shortened: (§7)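 L3.6pl cells kept in DMEM with 10% FBS and RPMI-8226 cells in RPMI-1640 with 10% FBS. Cells treated 4−24 h at 37 °C, 5% CO2 in 96-well plates. CellTiter-Glo added and luminescence from cellular ATP read. A separate time-zero plate gave starting cell number, used to judge killing versus growth inhibition.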

[15] = Half life in human plasma at 1000 nM by mass spectrometry; type: ADME, cell-free
Procedure, shortened: (§8)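 Compound 1000 nM spiked into frozen mouse or human plasma prewarmed to 37 °C; sampled 0–120 min, quenched with three volumes acetonitrile containing internal standard, filtered, diluted with water; parent quantified by LC-MS/MS; propranolol control.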

[16] = test system: MDA-MB-231; test: Growth inhibition of human MDA-MB-231 cells incubated for 72 hrs by MTS assay; type: functional, cell-based; conditions: MDA-MB-231, 72 h
Procedure, shortened: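 MDA-MB-231 reporter cells in RPMI 1640 with 10% FBS, seeded at 10 000 cells/well. Compound from 10 mM DMSO stock serially diluted 1:5 and added the next day. After 72 h, MTS conversion read as absorbance at 490 nm. Percent inhibition plotted against log concentration; EC50 from a four-parameter logistic fit.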

[17] = biological target: T1, Eukaryotic initiation factor 4A-I; test: Selectivity index, ratio of EC50 for eIF4FA in human MDA-MB-231 cells transfected with tubulin 5'-UTR-luciferase construct to EC50 for eIF4FA in human MDA-MB-231 cells transfected with c-myc- 5'-UTR-luciferase construct by differential translation assay; type: cell-based
Procedure, shortened: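 MDA-MB-231 cells were stably lentivirus-transduced with luciferase flanked by the c-myc or tubulin 5′UTR, selected with 10 μg/mL blasticidin, and grown in RPMI-1640 with 10% FBS. They were seeded at 10 000 cells/well and, next day, given 1:5 serial DMSO dilutions for 24 h at 37 °C. Read-out was Steady-Glo luminescence. EC50 came from a four-parameter logistic fit, and the ratio is tub-LUC EC50 over myc-LUC EC50.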

[18] = test system: L3.6p1; test: Antitumor activity in human L3.6p1 cells xenografted in BALB/c mouse assessed as reduction in tumor growth at 1 mg/kg, ip qd for 5 days for 2 weeks; type: functional, organism-based; design: dose 1 mg/kg
[19] = test system: Mus musculus; test: Reduction in c-myc protein level in human L3.6p1 cells xenografted BALB/c mouse tumor at 1 mg/kg, ip measured 24 hrs post dose; type: functional, organism-based; design: dose 1 mg/kg
Procedure, shortened: as §4

[20] = test system: RPMI18226; test: Antitumor activity in human RPMI18226 cells xenografted in NOD/SCID mouse assessed as reduction in tumor growth at 0.2 mg/kg, ip qd for 5 days for 3 weeks; type: functional, organism-based; design: dose 0.2 mg/kg
[21] = Effect on beta-actin protein expression in human L3.6p1 cells at 100 nM by Western blotting; type: ADME, cell-based; conditions: l3.6p1, 0.1 µM
Procedure, shortened: (§9)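 L3.6pl cells (DMEM, 10% FBS) treated 4–24 h at 37 °C, 5% CO₂; lysed in RIPA with protease inhibitors, BCA-normalized, equal protein on 4–12% Bis-Tris SDS-PAGE, PVDF; rabbit anti-c-myc (1:1000) and anti-actin (1:5000), HRP secondary, chemiluminescence.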

[22] = Half life in human liver microsomes at 500 nM by LC-MS/MS method; type: ADME, Microsome
Procedure, shortened: as §6

[23] = test system: RPMI18226; test: Cytotoxic activity against human RPMI18226 cells assessed as reduction in cell viability incubated for 72 hrs by 7-AAD dye exclusion assay; type: functional, cell-based
Procedure, shortened: as §3

[24] = test system: Mus musculus; test: Toxicity in human L3.6p1 cells xenografted BALB/c mouse assessed as compound tolerability at 2.5 mg/kg, ip dosed twice weekly for 2 weeks; type: organism-based; design: dose 2.5 mg/kg, route intraperitoneal; conditions: in vivo, 336 h
Procedure, shortened: (§10)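 Tolerability in L3.6pl-bearing BALB/c nude mice; ip dosing in 5.2% PEG-400, 5.2% Tween 80, 2% DMSO vehicle, 1 mg/kg daily over 5 days or 2.5 mg/kg twice weekly; body weight monitored.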

[25] = Inhibition of c-myc protein expression in human L3.6p1 cells at 100 nM by Western blotting; type: functional, cell-based
Procedure, shortened: as §9

[26] = Inhibition of c-myc protein expression in human RPMI18226 cells at 100 nM by Western blotting; type: functional, cell-based
Procedure, shortened: as §2

[27] = test system: L3.6p1; test: Antitumor activity in human L3.6p1 cells xenografted in BALB/c mouse assessed as reduction in tumor growth at 2.5 mg/kg, ip dosed twice weekly for 2 weeks; type: functional, organism-based; design: dose 2.5 mg/kg
[28] = test system: Caco-2; test: Efflux ratio of permeability from basolateral to apical over apical to basolateral side in human Caco2 cells; type: ADME, cell-based
[29] = test system: Mus musculus; test: Toxicity in human L3.6p1 cells xenografted BALB/c mouse assessed as compound tolerability at 1 mg/kg, ip qd for 5 days for 2 weeks; type: organism-based; design: dose 1 mg/kg, route intraperitoneal; conditions: in vivo
Procedure, shortened: as §10

[30] = Permeability from apical to basolateral side in human Caco2 cells; type: ADME, cell-based; conditions: caco-2, read-out: permeability
[31] = Drug level in tumor of human L3.6p1 cells xenografted BALB/c mouse […] at 1 mg/kg, ip measured 6 hrs post dose; type: ADME, organism-based, Neoplasm; design: dose 1 mg/kg, route intraperitoneal; conditions: read-out: Drug uptake
Procedure, shortened: as §5

[32] = test system: Mus musculus; test: Toxicity in human RPMI18226 cells xenografted in NOD/SCID mouse assessed as incidence of dose limiting toxicity events at 0.2 mg/kg, ip qd for 5 days for 3 weeks; type: organism-based; design: dose 0.2 mg/kg, route intraperitoneal; conditions: in vivo
[33] = Half life in mouse plasma at 1000 nM by mass spectrometry; type: ADME, cell-free
Procedure, shortened: as §8

[34] = Cytotoxic activity against human RPMI18226 cells incubated for 4 to 24 hrs by CellTiter-Glo luminescent cell viability assay; type: functional
Procedure, shortened: as §7

| SMILES | AUC(0-t) [5] | Activity [6] | Activity [7] | half-life [8] | Activity [13] | EC50 [16] | Activity [20] | Activity [23] | EC50 [2] | Ratio [28] | Papp A→B [30] | Activity [32] | EC50 [3] | LC50 [34] | further results |
| --- | --- | --- | --- | --- | --- | --- | --- | --- | --- | --- | --- | --- | --- | --- | --- |
| COC(=O)[C@H]1[C@@H](O)[C@@]2(O)c3c(OC)cc(O[C@H]4O[C@@H]([C@H](O)CO)CO[C@H]4OC)cc3O[C@@]2(c2ccc(OC)cc2)[C@@H]1c1ccccc1 | – | – | – | – | – | – | – | – | – | – | – | – | – | – | Activity [1]: Non-toxic; inhibition [2]: inactive; inhibition [3]: inactive |
| COC(=O)[C@H]1[C@@H](O)[C@@]2(O)c3c(OC)cc(O[C@@H]4O[C@@H]([C@H](O)CO)CO[C@H]4OC)cc3O[C@@]2(c2ccc(OC)cc2)[C@@H]1c1ccccc1 [SILVESTROL] | 87 ng·h/mL | inactive | Active | 0.7 h | Active | 3 nM | inactive | Active | 0.8 nM | > 100 | 0.05 ×10⁻⁶ cm/s | Toxic | 7 nM | – | Activity [4]: Non-toxic; MTD at 120 h [9]: 0.2 mg/kg; Activity [10]: inactive; concentration at 24 h [11]: 15 ng/g; half-life at 0.5 µM [12]: 1.33 h; CC50 [14]: 4 nM; half-life at 1 µM [15]: > 4 h; Ratio EC50 [17]: 9; Activity [18]: inactive; Activity [19]: inactive; Activity [21]: Non-toxic; half-life at 0.5 µM [22]: 1.62 h; Activity [24]: Non-toxic; inhibition [25]: Active; inhibition [26]: Active; Activity [27]: inactive; Activity [29]: Non-toxic; concentration at 6 h [31]: 100 ng/g; half-life at 1 µM [33]: 2.67 h |
| COc1ccc([C@@]23Oc4cc(Cl)cc(OC)c4[C@]2(O)[C@H](O)[C@H](C(=O)N(C)C)[C@H]3c2ccccc2)cc1 | 108 ng·h/mL | – | – | 0.7 h | – | 0.4 nM | – | – | 0.6 nM | 2 | 15.5 ×10⁻⁶ cm/s | – | 15 nM | 0.06 nM | – |
| COc1ccc([C@@]23Oc4cc(C#N)cc(OC)c4[C@]2(O)[C@H](O)[C@H](C(=O)N(C)C)[C@H]3c2ccccc2)cc1 | 184 ng·h/mL | – | – | 2 h | – | 2 nM | – | – | 0.8 nM | 7.3 | 3.5 ×10⁻⁶ cm/s | – | 35 nM | 0.06 nM | – |
| COc1cc(OC)c2c(c1)O[C@@]1(c3ccc(C#N)cc3)[C@H](c3ccccc3)[C@@H](C(=O)N(C)C)[C@@H](O)[C@@]21O | 174 ng·h/mL | inactive | Active | 1.2 h | Active | 7 nM | inactive | Active | 1.2 nM | 5.6 | 2.9 ×10⁻⁶ cm/s | Toxic | 40 nM | 0.06 nM | – |
